Test results from ChEMBL document CHEMBL6114938, “Design, synthesis, and biological evaluation of pyrazole-ciprofloxacin hybrids as antibacterial and antibiofilm agents against Staphylococcus aureus” (RSC Med Chem, 2025).
In brackets after ≈: the same amount, converted by molar mass.

How the values were obtained:
Staphylococcus aureus [1] = assay: Antibacterial activity against Staphylococcus aureus ATCC 29213 assessed as inhibition of bacterial growth incubated for 18 to 24 hrs by two-fold serial dilution method; type: functional; details: time 18-24 hrs
How it was run: (§1)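 Broth microdilution in cation-adjusted Mueller Hinton broth with two-fold serial dilutions. Inoculum came from overnight cultures on Mueller Hinton agar, set to OD600 0.08-0.1 and diluted 100-fold, then added 1:1 to the compound wells. Plates were incubated at 37 °C for 18-24 h and read visually. MIC is the lowest concentration with no turbidity.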

Pseudomonas aeruginosa = assay: Antibacterial activity against Pseudomonas aeruginosa PAO1 ATCC 15692 assessed as inhibition of bacterial growth incubated for 18 to 24 hrs by two-fold serial dilution method; type: functional; details: time 18-24 hrs; how it was run: as §1
[2] = tested on: Mycobacterium tuberculosis; assay: Antimycobacterial activity against Mycobacterium tuberculosis H37Ra ATCC 25177 assessed as inhibition of bacterial growth incubated for 10 days by liquid broth microdilution method; type: functional; details: H37Ra ATCC 25177, 240 h, time 10 day
How it was run: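 Log-phase H37Ra (OD₆₀₀ 0.4–0.6) was grown in 7H9 with D-pantothenic acid, amino acids, 0.2% glycerol, 0.05% Tween 80 and 10% ADS, then diluted to OD₆₀₀ 0.005 (1.0×10⁶ CFU/ml). Compounds were two-fold serially diluted in 7H9, and plates were incubated for 10 days at 37 °C in 5% CO₂. MIC was the lowest concentration without visible turbidity.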

[3] = tested on: Mycobacterium tuberculosis; assay: Antimycobacterial activity against Mycobacterium tuberculosis H37Rv ATCC 27294 assessed as inhibition of bacterial growth incubated for 7 days by broth microdilution assay; type: functional; details: H37Rv ATCC 27294, 168 h, time 7 day
[4] = Cytotoxicity against human HepG2 cells assessed as reduction in cell viability incubated for 48 hrs by MTT assay; type: toxicity, cell-based
How it was run: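 MTT viability assay in HepG2 cells seeded at 1000-4000 per well and allowed to adhere overnight. Compounds were tested at 1000-0.78 µg/mL for 48 h in fresh medium. MTT 0.5 mg/mL was added for 4 h at 37 °C, formazan was dissolved in DMSO, and absorbance was read at 570 nm.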

Staphylococcus aureus [5] = assay: Potency index, ratio of ciprofloxacin MIC to test compound MIC for antibacterial activity against Staphylococcus aureus ATCC 29213; type: functional
Staphylococcus aureus [6] = assay: Antibacterial activity against one-step ciprofloxacin resistant mutant of Staphylococcus aureus ATCC 29213 assessed as inhibition of bacterial growth by liquid broth microdilution assay; type: functional
How it was run: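 One-step ciprofloxacin-resistant mutants were raised by plating log-phase cells adjusted to 10¹⁰ CFU/ml on ciprofloxacin-containing Mueller-Hinton agar for 48 h at 37 °C, then passaging picked colonies on ciprofloxacin plates. Mutants with a more than eightfold rise in ciprofloxacin MIC were kept. MIC was read by broth microdilution: two-fold dilutions in cation-adjusted MHB, and inoculum of OD₆₀₀ 0.08–0.1 diluted hundredfold. Plates ran 18–24 h at 37 °C, and MIC was the lowest concentration with no visible turbidity.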

Staphylococcus aureus [7] = assay: Antibiofilm activity against Staphylococcus aureus ATCC 29213 assessed as inhibition of biofilm formation incubated for 24 hrs by crystal violet staining based analysis; type: functional
How it was run: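 Biofilm formation assay with inoculum at OD600 0.015 from overnight culture. Twelve two-fold dilutions (128 to 0.06 µg/ml) were made in MHB with 2% sucrose in flat-bottom polystyrene wells and incubated at 37 °C for 24 h. Wells were washed with PBS pH 7.4, fixed with methanol, stained with 0.1% crystal violet, eluted with 95% ethanol and read at A595. MBIC50 is the lowest concentration giving ≥50% inhibition versus untreated culture.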

Staphylococcus aureus [8] = assay: Bactericidal activity against Staphylococcus aureus ATCC 29213 assessed as log reduction in bacterial load at 4X to 8XMIC measured within 9 hrs by time-kill kinetics analysis; type: functional
How it was run: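 Time-kill: log-phase cultures at OD600 0.005 were exposed to 1×, 4× and 8× MIC at 37 °C. Viable counts (CFU/ml) were taken by plating 10-fold serial dilutions at 2, 4, 6, 8, 10 and 24 h. Curves plot log10 CFU/ml against time over 24 h.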

Staphylococcus aureus [9] = assay: Antibacterial activity against Staphylococcus aureus NCTC 4163 assessed as inhibition of bacterial growth incubated for 18 hrs by twofold microdilution method; type: functional
Staphylococcus aureus [10] = assay: Antibacterial activity against Staphylococcus aureus ATCC 25923 assessed as inhibition of bacterial growth incubated for 18 hrs by twofold microdilution method; type: functional
Staphylococcus aureus [11] = assay: Antibacterial activity against Staphylococcus aureus ATCC 6538 assessed as inhibition of bacterial growth incubated for 18 hrs by twofold microdilution method; type: functional
Staphylococcus aureus [12] = assay: Antibacterial activity against Staphylococcus aureus ATCC 29213 assessed as inhibition of bacterial growth incubated for 18 hrs by twofold microdilution method; type: functional
Escherichia coli = assay: Antibacterial activity against Escherichia coli ATCC 25922 assessed as inhibition of bacterial growth incubated for 18 hrs by twofold microdilution method; type: functional
Staphylococcus aureus [13] = assay: Antibacterial activity against methicillin-resistant Staphylococcus aureus assessed as inhibition of bacterial growth; type: functional

Compound COc1cccc(-c2ccn(-c3ccc(NC(=O)CN4CCN(c5cc6c(cc5F)c(=O)c(C(=O)O)cn6C5CC5)CC4)cc3)n2)c1 has an MIC (Staphylococcus aureus [1]) of 1 µg/mL (≈ 1.57 µM), an MIC (Pseudomonas aeruginosa) of 32 µg/mL (≈ 50.3 µM) and an MIC [2] of 4 µg/mL (≈ 6.28 µM).

With O=C(Nc1ccc(-n2ccc(-c3cc4ccccc4o3)n2)cc1)c1cc([N+](=O)[O-])cc([N+](=O)[O-])c1 the MIC [3] was 0.03 µg/mL (≈ 0.0639 µM).

With CC/C(=C(\c1ccccc1)c1ccc(OCCN(C)C)cc1)c1ccccc1 [TAMOXIFEN] the CC50 at 48 h [4] was 3.7 µg/mL (≈ 9.95 µM).

Cc1cc(-c2ccn(-c3ccc(NC(=O)CN4CCN(c5cc6c(cc5F)c(=O)c(C(=O)O)cn6C5CC5)CC4)cc3)n2)ccc1F showed an MIC (Staphylococcus aureus [1]) of 16 µg/mL (≈ 25.1 µM), an MIC (Pseudomonas aeruginosa) of 128 µg/mL (≈ 200 µM) and an MIC [2] of 4 µg/mL (≈ 6.26 µM).

COc1ccc(-c2ccn(-c3ccc(NC(=O)CN4CCN(c5cc6c(cc5F)c(=O)c(C(=O)O)cn6C5CC5)CC4)cc3)n2)cc1OC showed an MIC (Staphylococcus aureus [1]) of 0.125 µg/mL (≈ 0.187 µM), an MIC (Pseudomonas aeruginosa) of 128 µg/mL (≈ 192 µM) and an MIC [2] of 16 µg/mL (≈ 24 µM). For the same compound, the Ratio (Staphylococcus aureus [5]) was 2, the MIC (Staphylococcus aureus [6]) was 0.25 µg/mL (≈ 0.375 µM) and the MBIC50 (Staphylococcus aureus [7]) was 0.3 µg/mL. For the same compound, the Activity (Staphylococcus aureus [8]) was “>=3 log10CFU/ml” and the CC50 at 48 h [4] was ≥ 592 µg/mL.

In the case of O=C(CN1CCN(c2cc3c(cc2F)c(=O)c(C(=O)O)cn3C2CC2)CC1)Nc1ccc(-n2ccc(-c3ccc(Cl)cc3Cl)n2)cc1, the MIC (Staphylococcus aureus [1]) is reported as 16 µg/mL (≈ 23.7 µM), the MIC (Pseudomonas aeruginosa) is reported as > 128 µg/mL and the MIC [2] is reported as 64 µg/mL (≈ 94.7 µM).

O=C(O)c1cn(C2CC2)c2cc(N3CCNCC3)c(F)cc2c1=O [CIPROFLOXACIN] showed an MIC (Staphylococcus aureus [1]) of 0.25 µg/mL (≈ 0.754 µM), an MIC (Pseudomonas aeruginosa) of 0.06 µg/mL (≈ 0.181 µM) and an MIC (Staphylococcus aureus [6]) of 2 µg/mL (≈ 6.04 µM). For the same compound, the MBIC50 (Staphylococcus aureus [7]) was 1.06 µg/mL.

O=C(CN1CCN(c2cc3c(cc2F)c(=O)c(C(=O)O)cn3C2CC2)CC1)Nc1ccc(-n2ccc(-c3cc4ccccc4o3)n2)cc1 gave an MIC (Staphylococcus aureus [1]) of 1 µg/mL (≈ 1.55 µM), an MIC (Pseudomonas aeruginosa) of 32 µg/mL (≈ 49.5 µM) and an MIC [2] of 2 µg/mL (≈ 3.09 µM).

Work on O=C(O)c1cn(C2CC2)c2cc(N3CCN(C(=O)CCl)CC3)c(F)cc2c1=O yielded an MIC (Staphylococcus aureus [9]) of 0.1 µg/mL (≈ 0.245 µM), an MIC (Staphylococcus aureus [10]) of 0.1 µg/mL (≈ 0.245 µM) and an MIC (Staphylococcus aureus [11]) of 0.1 µg/mL (≈ 0.245 µM). The MIC (Staphylococcus aureus [12]) was 0.1 µg/mL (≈ 0.245 µM) and the MIC (Escherichia coli) was 0.1 µg/mL (≈ 0.245 µM).

Compound COc1cc(-c2ccn(-c3ccc(NC(=O)CN4CCN(c5cc6c(cc5F)c(=O)c(C(=O)O)cn6C5CC5)CC4)cc3)n2)cc(OC)c1OC has an MIC (Staphylococcus aureus [1]) of 0.125 µg/mL (≈ 0.179 µM), an MIC (Pseudomonas aeruginosa) of 32 µg/mL (≈ 45.9 µM) and an MIC [2] of 0.5 µg/mL (≈ 0.718 µM). The Ratio (Staphylococcus aureus [5]) was 2, the MIC (Staphylococcus aureus [6]) was 1 µg/mL (≈ 1.44 µM) and the MBIC50 (Staphylococcus aureus [7]) was 0.52 µg/mL. For the same compound, the CC50 at 48 h [4] was > 1000 µg/mL.

Work on COc1ccc(-c2ccn(-c3ccc(NC(=O)CN4CCN(c5cc6c(cc5F)c(=O)c(C(=O)O)cn6C5CC5)CC4)cc3)n2)cc1 yielded an MIC (Staphylococcus aureus [1]) of 4 µg/mL (≈ 6.28 µM), an MIC (Pseudomonas aeruginosa) of 32 µg/mL (≈ 50.3 µM) and an MIC [2] of 8 µg/mL (≈ 12.6 µM).

In the case of O=C(O)c1ccc(-c2nn(-c3ccc(C(F)(F)F)cc3)cc2CNc2ccc(Br)c(C(F)(F)F)c2)cc1, the MIC (Staphylococcus aureus [13]) is reported as < 1 µg/mL.
